The values that follow come from publication PMC6811854 (ACS Omega, 2019).

For data set [1], the system named is Neuro2A cells. As to the kind of experiment: Neurite outgrowth assay. Format: cell-based, mouse. Particulars: for optimum neuritogenic concentration: average neurite length; for neurite outgrowth promotion compared to no inhibitor (vehicle): differentiated Neuro2A cells, 48 h post-treatment, 10, 1, 0.1, 0.01 μM.
In data set [2] the test system is HDAC8 (class I), HDAC4 (class IIa), HDAC6 (class IIb). Nature of the data set: HDACi selectivity assay. It is filed as biochemical, Human. The following applies: enzymes immunoprecipitated from HeLA cells; 10, 1, 0.1, 0.01, 0.001 μM.
The subject of another data set is Zebrafish. As to the kind of experiment: Social interaction test in chronic unpredictable stress. Format: in vivo, Zebrafish (Danio rerio). Particulars: intraperitoneal. A digest of the protocol:
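Adult zebrafish were held at 28 ± 2 °C on a 14/10 h light/dark cycle. They then had 7 days of chronic unpredictable stress, two varied stressors daily (restraint, 33/23 °C, isolation, crowding, predator, chasing, alarm pheromone, etc.). Test compound was given at 10, 25 or 50 mg/kg, with fluoxetine 15 mg/kg as reference. Each fish then spent 120 s with an unfamiliar pink zebrafish target. Video was scored manually for latency, interaction time and freezing; n = 15.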

Data set [3] concerns Neuro2A cells. Nature of the data set: Immunoblot of acetylated H3, H4 and tubulin in Neuro2A cells. The following applies: 1 μM, compared to vehicle. It is filed as cell-based, mouse. Summed up: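 Neuro2A cells were exposed to compound or vehicle and harvested in Laemmli buffer; protein was assayed by amido black. Equal protein went on 12% SDS-PAGE, then PVDF transfer. Primaries ran overnight at 4 °C and secondaries 2 h at room temperature, with chemiluminescent detection. Acetylated H3, H4 and tubulin were quantified and compared with vehicle by Student's t-test.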

A short description of data set [4]: BBB crossing: TLC detection in Zebrafish brain extract. Format: in vivo. Particulars: 25 mg/kg, intraperitoneal injection. A digest of the protocol: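 Adult zebrafish were dosed with 25 mg/kg test compound or DMSO vehicle. Fish were anaesthetised on ice, and the whole brain was removed and freeze-dried in liquid nitrogen. Brains were ground in HPLC-grade ethyl acetate, sonicated, centrifuged (10 000 rpm, 20 min) and left 20 min to separate the extract. Compound in the extract was detected by TLC.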

The subject of data set [5] is Neuro2A cells. As to the kind of experiment: Cell viability assay. Particulars: 10 μM, 72 h, MTT assay. It is filed as cell-based, mouse. Summed up: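 Neuro2A cells were kept in DMEM/10% FBS with supplements at 37 °C, 5% CO2, and seeded at 10 000 cells/cm2. After 24 h they were differentiated in 1% FBS and exposed to compounds (10, 1.0, 0.1 μM) for 72 h. MTT was added for 2 h at 37 °C, formazan was dissolved in DMSO and absorbance read at 562 nm. Viability is given relative to vehicle.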

[6] abbreviates: compound 5 at 50 mg dose, vs vehicle-treated group.

On to `O=C(CCCCCc1ccc2c(c1)c1ccccc1n2Cc1ccccc1)NO` [Compound 4, 6-(9-Benzyl-9H-carbazol-3-yl)-N-hydroxyhexanamide], for which, in the data set on Neuro2A cells [1] (Neuro2A cells), the “neurite growth activity and viability above the optimum neuritogenic concentration” value was “reduced neurite growth activity and viability”; the optimum neuritogenic concentration was 0.1 µM. Further, the “neurite outgrowth promotion compared to no inhibitor (vehicle)” value in the data set on Neuro2A cells [1] is listed as “significantly more neurite outgrowth promotion”.
On to `O=C(CCCCCCCc1ccc2[nH]c3ccccc3c2c1)NO` [Compound 5, 8-(9H-Carbazol-3-yl)-N-hydroxyoctanamide], for which, in the data set with Neuro2A cells [1] (Neuro2A cells), the “neurite growth activity and viability above the optimum neuritogenic concentration” value is “reduced neurite growth activity and viability”; the optimum neuritogenic concentration came out at 1 µM. The “neurite outgrowth compared to vorinostat and tubastatin-A” value in the data set with Neuro2A cells [1] (Neuro2A cells, at optimum neuritogenic concentrations) was “remarkably more neurite outgrowth”. Also, in the data set on Neuro2A cells [1], the “neurite outgrowth promotion compared to no inhibitor (vehicle)” value was “significantly more neurite outgrowth promotion”. Further, the HDAC class selectivity entry in data set [2] was “selectivity for class II (class IIa-HDAC4 and class IIb- HDAC6) over class I (HDAC8)”. Further, in the data set with Zebrafish (setting [6]), the “latency to social interaction” value was “not at 50 mg dose” and the “total time spent in interaction zone” value was “not at 50 mg dose”. Further, in the data set on Neuro2A cells [3], the “acetylated H3” value was “significant increase”, the “acetylated H4” value is “significant increase” and the acetylated tubulin result is listed as “significant increase”. Further, the “crossing of the blood-brain barrier (detection in brain extract by TLC)” value in data set [4] is on record as “crossing the BBB”. In addition, in the data set with Neuro2A cells [5], the “cell viability (cytotoxicity)” value was “does not show any observable toxicity”.
As for `O=C(CCCCC(=NO)c1ccc2c(c1)c1ccccc1n2Cc1ccccc1)NO` [Compound 6, 6-(9-Benzyl-9H-carbazol-3-yl)-N-hydroxy-6-(hydroxyimino)hexanamide], in the data set with Neuro2A cells [1] (Neuro2A cells), the “neurite growth activity and viability above the optimum neuritogenic concentration” value was “reduced neurite growth activity and viability”; the optimum neuritogenic concentration stood at 0.01 µM. Moreover, the “neurite outgrowth promotion compared to no inhibitor (vehicle)” value with Neuro2A cells [1] is given as “significantly more neurite outgrowth promotion”.
Take `O=C(CCCCCCC(=NO)c1ccc2c(c1)c1ccccc1n2Cc1ccccc1)NO` [Compound 7, 8-(9-Benzyl-9H-carbazol-3-yl)-N-hydroxy-8-(hydroxyimino)octanamide]: in the data set on Neuro2A cells [1] (Neuro2A cells), the “neurite growth activity and viability above the optimum neuritogenic concentration” value was “reduced neurite growth activity and viability”; the optimum neuritogenic concentration was found to be 0.1 µM. In the data set on Neuro2A cells [1], the “neurite outgrowth promotion compared to no inhibitor (vehicle)” value is “significantly more neurite outgrowth promotion”.
Take `O=C(CCCCc1ccc2c(c1)c1ccccc1n2CC(=O)NO)NO` [Compound 8, N-hydroxy-5-(9-(2-(hydroxyamino)-2-oxoethyl)-9H-carbazol-3-yl)pentanamide]: in the data set on Neuro2A cells [1] (Neuro2A cells), the “neurite growth activity and viability above the optimum neuritogenic concentration” value is “reduced neurite growth activity and viability”; the optimum neuritogenic concentration was found to be 0.1 µM. Also, the “neurite outgrowth promotion compared to no inhibitor (vehicle)” value in the data set with Neuro2A cells [1] is “significantly more neurite outgrowth promotion”.
As to `O=C(CCCC(=NO)n1c2ccccc2c2ccccc21)NO` [Compound 10, 5-(9H-Carbazol-9-yl)-N-hydroxy-5-(hydroxyimino)pentanamide], in the data set on Neuro2A cells [1] (Neuro2A cells), the “neurite growth activity and viability above the optimum neuritogenic concentration” value is “reduced neurite growth activity and viability”; the optimum neuritogenic concentration worked out at 0.1 µM. For the same compound, the “neurite outgrowth promotion compared to no inhibitor (vehicle)” value in the data set on Neuro2A cells [1] is on record as “significantly more neurite outgrowth promotion”.
Consider `O=C(CCCCC(=NO)n1c2ccccc2c2ccccc21)NO` [Compound 11, 6-(9H-Carbazol-9-yl)-N-hydroxy-6-(hydroxyimino)hexanamide], for which, in the data set on Neuro2A cells [1] (Neuro2A cells), the “neurite growth activity and viability above the optimum neuritogenic concentration” value was “reduced neurite growth activity and viability”; the optimum neuritogenic concentration amounted to 0.1 µM. For the same compound, in the data set with Neuro2A cells [1], the “neurite outgrowth promotion compared to no inhibitor (vehicle)” value is “significantly more neurite outgrowth promotion”.
Consider `CNCCC(Oc1ccc(C(F)(F)F)cc1)c1ccccc1` (stereo not drawn) [fluoxetine, reference compound], for which the “freezing duration (social interaction test)” value in the data set on Zebrafish (compound 5 (10, 25, 50 mg/kg tested), fluoxetine 15 mg/kg) is on record as “trend of decreased freezing duration”.
With `CN1CCc2c(c3ccccc3n2Cc2ccc(C(=O)NO)cc2)C1` [tubastatin-A, reference compound], in the data set with Neuro2A cells [1] (Neuro2A cells), the “neurite growth activity and viability above the optimum neuritogenic concentration” value is “reduced neurite growth activity and viability”; the optimum neuritogenic concentration came out at 10 µM. Besides, the “neurite outgrowth promotion compared to no inhibitor (vehicle)” value with Neuro2A cells [1] is “significantly more neurite outgrowth promotion”.
With `O=C(CCCCCCC(=O)Nc1ccccc1)NO` [vorinostat, suberoylanilide hydroxamic acid, reference compound], in the data set on Neuro2A cells [1] (Neuro2A cells), the “neurite growth activity and viability above the optimum neuritogenic concentration” value was “reduced neurite growth activity and viability”; the optimum neuritogenic concentration was found to be 1 µM.
